Assay results reported in ChEMBL document CHEMBL3352316, “Optimization of physicochemical properties and safety profile of novel bacterial topoisomerase type II inhibitors (NBTIs) with activity against Pseudomonas aeruginosa” (Bioorg Med Chem, 2014).
Converted amounts (≈) assume the structure as drawn.

Experiments:
[1] = biological target: T1, Potassium voltage-gated channel subfamily KQT member 1 (Homo sapiens, UniProt P51787); experiment: Inhibition of potassium channel IKs (unknown origin)
T1 sequence (P51787 whole entry): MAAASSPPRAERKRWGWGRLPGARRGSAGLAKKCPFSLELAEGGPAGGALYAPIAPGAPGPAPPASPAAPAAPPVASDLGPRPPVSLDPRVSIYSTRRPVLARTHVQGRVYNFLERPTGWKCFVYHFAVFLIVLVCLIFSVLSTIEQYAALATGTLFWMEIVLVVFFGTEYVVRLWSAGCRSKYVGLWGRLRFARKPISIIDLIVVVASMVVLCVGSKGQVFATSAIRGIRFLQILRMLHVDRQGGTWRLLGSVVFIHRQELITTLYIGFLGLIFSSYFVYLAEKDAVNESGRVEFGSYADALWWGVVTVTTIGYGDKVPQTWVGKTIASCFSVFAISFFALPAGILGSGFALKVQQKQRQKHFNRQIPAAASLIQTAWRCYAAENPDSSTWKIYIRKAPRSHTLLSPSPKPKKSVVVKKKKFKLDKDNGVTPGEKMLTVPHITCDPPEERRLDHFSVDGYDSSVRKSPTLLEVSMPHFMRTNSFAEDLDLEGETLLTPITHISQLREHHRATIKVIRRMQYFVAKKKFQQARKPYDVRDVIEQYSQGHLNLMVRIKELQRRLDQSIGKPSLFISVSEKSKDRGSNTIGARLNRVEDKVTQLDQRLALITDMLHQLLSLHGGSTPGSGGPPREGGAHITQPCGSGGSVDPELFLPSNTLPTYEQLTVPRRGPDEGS
Method in brief: (§1)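 Automated IonWorks patch clamp was run on CHO or HEK cells expressing each channel. A channel-specific voltage pulse was applied before compound and again about 3 min after addition.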

[2] = biological target: Voltage-dependent L-type calcium channel subunit alpha-1C (Homo sapiens, UniProt Q13936); experiment: Inhibition of […] channel Cav1.2 (unknown origin); method in brief: as §1
[3] = biological target: Sodium channel protein type 5 subunit alpha (Homo sapiens, UniProt Q14524); experiment: Inhibition of […] channel Nav1.5 (unknown origin); method in brief: as §1
[4] = Half life in beagle dog at 10 mg/kg, iv; type: ADME, organism-based, Canis lupus familiaris; design: dose 10 mg/kg, route intravenous; conditions: in vivo
Method in brief: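 Male rats (Wistar Han) and Beagle dogs received 10 mg/kg as a 15 min iv infusion. Serial 200 µL whole-blood samples were taken from 0 to 24 h. Plasma levels were measured by LC–MS/MS against a standard curve after methanol protein precipitation. Parameters were estimated non-compartmentally.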

[5] = biological target: Sodium-dependent noradrenaline transporter (Homo sapiens) (UniProt P23975); experiment: Inhibition of NET (unknown origin) at 30 uM
[6] = Inhibition of Escherichia coli topoisomerase IV ATPase activity
Staphylococcus aureus = experiment: Antimicrobial activity against methicillin-susceptible Staphylococcus aureus after 18 to 20 hrs by broth microdilution; type: functional
Method in brief: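 Broth microdilution followed CLSI guidelines in Mueller Hinton broth. Inocula were grown 18–20 h at 35 °C on blood agar. Compound in DMSO was tested in doubling dilutions from 64 to 0.06 µg/mL, at 2% DMSO final. Plates were incubated 18–20 h and read at OD 620 nm. MIC was taken as the concentration giving >90% growth inhibition.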

Cavia porcellus = experiment: Cardiotoxicity in anesthetized guinea pig assessed as change in monophasic action potential duration at 90% repolarization at free drug 86 uM, iv as 17-min infusion; type: toxicity, organism-based; conditions: in vivo
Method in brief: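 Male guinea pigs were anaesthetized with Nembutal, ventilated, vagotomized and given propranolol 0.5 mg/kg iv. MAPD90 was recorded during pacing. Compound in 5% dextrose was infused iv over two 17-min periods: 17 mg/kg at 0.1 mL/kg min, then 51 mg/kg at 0.2 mL/kg min. Blood was sampled at each level, and % change was taken from each animal's time-zero baseline.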

[7] = Partition co-efficient, log D of the compound at pH 7.4 by shake flask method; type: physicochemical; conditions: buffer
Method in brief: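 Shake-flask method with 10 mM phosphate buffer pH 7.4 against n-octanol, shaken 1 h at 1200 rpm to equilibrium. Analysis was by LC/UV with MS confirmation.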

Pseudomonas aeruginosa [8] = experiment: Antimicrobial activity against Pseudomonas aeruginosa PAO1 in neutropenic mouse thigh infection model assessed as log reduction in CFU at 100 mg/kg/day, ip bid q12 regime starting 2 hrs after infection measured 24 hrs post start of treatment relative to control; type: functional; conditions: route intraperitoneal
Method in brief: (§2)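 CD-1 mice made neutropenic with intraperitoneal cyclophosphamide 4 days (150 mg/kg) and 1 day (100 mg/kg) before thigh infection with P. aeruginosa PAO1, target inoculum 5 × 10⁵ CFU. Groups of five dosed ip in 5% dextrose with lactic acid pH 5.0. Vehicle-only group included. Thighs removed 24 h after treatment start, weighed, homogenized and plated on tryptic soy agar, 37 °C overnight. Log CFU/g reduction is relative to starting inoculum.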

[9] = AUC(infinity) in neutropenic mouse at 150 mg/kg/day, ip bid of total 12 doses; type: ADME, organism-based; design: dose 150 mg/kg/day, time infinity, route intraperitoneal; conditions: plasma
Method in brief: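 CD-1 mice were made neutropenic with ip cyclophosphamide, 150 mg/kg at day −4 and 100 mg/kg at day −1, then infected in the thigh with P. aeruginosa PAO1. Dosing was ip, bid q12 from 2 h post-infection, in 5% dextrose with lactic acid pH 5.0. Groups of three mice were killed at timed intervals and cardiac-puncture plasma was analysed by LC–MS/MS.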

Pseudomonas aeruginosa [10] = experiment: Antimicrobial activity against Pseudomonas aeruginosa PAO1 in neutropenic mouse thigh infection model assessed as log reduction in CFU at 150 mg/kg/day, ip bid q12 regime starting 2 hrs after infection measured 24 hrs post start of treatment relative to control; type: functional; conditions: route intraperitoneal; method in brief: as §2
Pseudomonas aeruginosa [11] = experiment: Antimicrobial activity against Pseudomonas aeruginosa PAO1 in neutropenic mouse thigh infection model assessed as log reduction in CFU at 200 mg/kg/day, ip bid q12 regime starting 2 hrs after infection measured 24 hrs post start of treatment relative to control; type: functional; conditions: route intraperitoneal; method in brief: as §2
[12] = Ratio of fAUC to MIC in Pseudomonas aeruginosa PAO1 in neutropenic mouse thigh infection model at 200 mg/kg/day, ip bid q12h starting 2 h post infection; conditions: route intraperitoneal
Canis familiaris = experiment: Cardiotoxicity in telemetered dog assessed as prolongation of QTc interval at 56 uM, iv as 1 hr infusion; type: toxicity, organism-based, Canis lupus familiaris; conditions: in vivo, 4 h, in the assay text read “4 hr infusion” for “1 hr infusion”
Method in brief: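 Dogs were dosed by iv infusion in vehicle adjusted to pH 4. ECG intervals were measured and QTcR was corrected for heart rate by individual-animal correction. % change in QTcR was taken against the matched time point of the same animal on vehicle. Infusion was 1 h at 5 mL/kg/h (5% dextrose) or 4 h at 2 mL/kg/h (5% mannitol/0.1 M tartaric acid), with readings at infusion end.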

[13] = biological target: Voltage-gated inwardly rectifying potassium channel KCNH2 (Homo sapiens, UniProt Q12809); experiment: Inhibition of human ERG by cell-based patch clamp method
[14] = Ratio of fAUC to MIC in Pseudomonas aeruginosa PAO1 in neutropenic mouse thigh infection model at 150 mg/kg/day, ip bid q12h starting 2 h post infection; conditions: route intraperitoneal
[15] = Ratio of fAUC to MIC in Pseudomonas aeruginosa PAO1 in neutropenic mouse thigh infection model at 100 mg/kg/day, ip bid of total 12 doses starting 2 h post infection; conditions: route intraperitoneal

Sodium channel protein type 5 subunit alpha, sequence (Q14524 whole entry): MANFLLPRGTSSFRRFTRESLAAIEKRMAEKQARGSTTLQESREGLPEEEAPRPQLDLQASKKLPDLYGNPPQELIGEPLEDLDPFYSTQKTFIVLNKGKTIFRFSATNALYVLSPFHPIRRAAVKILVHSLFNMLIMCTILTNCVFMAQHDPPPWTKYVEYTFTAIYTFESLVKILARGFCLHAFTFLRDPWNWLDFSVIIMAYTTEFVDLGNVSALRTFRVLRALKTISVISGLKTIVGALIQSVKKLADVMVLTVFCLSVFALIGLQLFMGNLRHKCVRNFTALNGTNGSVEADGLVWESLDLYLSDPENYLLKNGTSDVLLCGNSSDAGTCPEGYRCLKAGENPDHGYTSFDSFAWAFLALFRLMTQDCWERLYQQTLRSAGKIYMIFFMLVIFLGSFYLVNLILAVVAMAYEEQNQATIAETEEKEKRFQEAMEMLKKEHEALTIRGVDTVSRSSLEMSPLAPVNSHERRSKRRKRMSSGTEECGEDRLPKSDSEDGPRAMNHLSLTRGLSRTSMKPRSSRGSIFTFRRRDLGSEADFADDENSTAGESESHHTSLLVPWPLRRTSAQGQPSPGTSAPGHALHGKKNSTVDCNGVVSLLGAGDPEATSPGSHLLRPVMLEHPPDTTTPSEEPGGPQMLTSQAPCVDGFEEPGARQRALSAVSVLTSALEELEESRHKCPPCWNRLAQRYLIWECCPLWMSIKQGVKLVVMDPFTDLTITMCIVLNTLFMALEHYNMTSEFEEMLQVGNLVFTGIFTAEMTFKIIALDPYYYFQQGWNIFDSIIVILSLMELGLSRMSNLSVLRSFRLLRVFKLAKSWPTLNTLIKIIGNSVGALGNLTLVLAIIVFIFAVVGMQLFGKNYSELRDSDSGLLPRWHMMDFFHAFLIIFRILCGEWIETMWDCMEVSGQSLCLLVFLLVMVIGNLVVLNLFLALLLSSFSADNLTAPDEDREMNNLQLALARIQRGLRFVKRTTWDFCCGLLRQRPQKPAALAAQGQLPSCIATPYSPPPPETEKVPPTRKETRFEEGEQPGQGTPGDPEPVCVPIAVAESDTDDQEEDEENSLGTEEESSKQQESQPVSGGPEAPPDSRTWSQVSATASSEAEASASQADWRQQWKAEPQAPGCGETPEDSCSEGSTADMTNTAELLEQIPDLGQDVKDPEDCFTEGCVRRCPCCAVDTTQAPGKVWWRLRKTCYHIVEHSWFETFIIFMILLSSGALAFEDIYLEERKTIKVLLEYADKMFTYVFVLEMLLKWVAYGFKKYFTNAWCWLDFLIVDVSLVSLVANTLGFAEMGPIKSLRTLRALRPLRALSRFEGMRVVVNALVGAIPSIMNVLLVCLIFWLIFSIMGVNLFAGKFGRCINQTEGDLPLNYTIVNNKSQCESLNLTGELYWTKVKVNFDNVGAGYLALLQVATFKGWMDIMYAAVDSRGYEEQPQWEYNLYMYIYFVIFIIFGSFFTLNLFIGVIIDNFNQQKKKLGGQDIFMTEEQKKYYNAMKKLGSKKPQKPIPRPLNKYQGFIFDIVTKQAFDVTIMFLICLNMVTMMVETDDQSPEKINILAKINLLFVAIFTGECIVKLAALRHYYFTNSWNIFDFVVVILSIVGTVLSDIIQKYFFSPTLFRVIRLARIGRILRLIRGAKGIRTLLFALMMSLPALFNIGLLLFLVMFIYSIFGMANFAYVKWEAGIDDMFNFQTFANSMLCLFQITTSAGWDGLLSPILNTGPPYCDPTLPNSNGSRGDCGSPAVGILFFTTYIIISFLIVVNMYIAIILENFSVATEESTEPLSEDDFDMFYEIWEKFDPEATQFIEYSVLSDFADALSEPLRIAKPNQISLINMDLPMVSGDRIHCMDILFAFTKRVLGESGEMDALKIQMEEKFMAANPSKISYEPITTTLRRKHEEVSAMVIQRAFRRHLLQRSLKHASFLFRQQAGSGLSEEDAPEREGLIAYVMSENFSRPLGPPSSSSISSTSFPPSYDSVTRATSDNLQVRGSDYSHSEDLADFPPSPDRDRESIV
Sodium-dependent noradrenaline transporter (Homo sapiens), sequence (P23975 whole entry): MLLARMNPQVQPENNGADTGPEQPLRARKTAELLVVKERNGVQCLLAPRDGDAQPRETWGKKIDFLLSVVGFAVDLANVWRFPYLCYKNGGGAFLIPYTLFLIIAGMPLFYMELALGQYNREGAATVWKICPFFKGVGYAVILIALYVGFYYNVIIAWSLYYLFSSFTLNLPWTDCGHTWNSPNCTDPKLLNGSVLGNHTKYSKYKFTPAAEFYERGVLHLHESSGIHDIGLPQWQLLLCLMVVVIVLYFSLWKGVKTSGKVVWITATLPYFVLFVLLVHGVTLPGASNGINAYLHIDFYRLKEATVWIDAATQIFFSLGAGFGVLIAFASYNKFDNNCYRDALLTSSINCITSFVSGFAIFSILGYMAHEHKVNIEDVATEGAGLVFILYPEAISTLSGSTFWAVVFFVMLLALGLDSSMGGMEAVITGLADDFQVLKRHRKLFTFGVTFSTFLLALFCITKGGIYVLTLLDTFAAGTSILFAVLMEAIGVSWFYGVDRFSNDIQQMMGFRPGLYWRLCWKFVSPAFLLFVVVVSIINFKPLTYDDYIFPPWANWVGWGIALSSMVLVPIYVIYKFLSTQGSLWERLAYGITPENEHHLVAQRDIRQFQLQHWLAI
Voltage-dependent L-type calcium channel subunit alpha-1C, sequence (Q13936 whole entry): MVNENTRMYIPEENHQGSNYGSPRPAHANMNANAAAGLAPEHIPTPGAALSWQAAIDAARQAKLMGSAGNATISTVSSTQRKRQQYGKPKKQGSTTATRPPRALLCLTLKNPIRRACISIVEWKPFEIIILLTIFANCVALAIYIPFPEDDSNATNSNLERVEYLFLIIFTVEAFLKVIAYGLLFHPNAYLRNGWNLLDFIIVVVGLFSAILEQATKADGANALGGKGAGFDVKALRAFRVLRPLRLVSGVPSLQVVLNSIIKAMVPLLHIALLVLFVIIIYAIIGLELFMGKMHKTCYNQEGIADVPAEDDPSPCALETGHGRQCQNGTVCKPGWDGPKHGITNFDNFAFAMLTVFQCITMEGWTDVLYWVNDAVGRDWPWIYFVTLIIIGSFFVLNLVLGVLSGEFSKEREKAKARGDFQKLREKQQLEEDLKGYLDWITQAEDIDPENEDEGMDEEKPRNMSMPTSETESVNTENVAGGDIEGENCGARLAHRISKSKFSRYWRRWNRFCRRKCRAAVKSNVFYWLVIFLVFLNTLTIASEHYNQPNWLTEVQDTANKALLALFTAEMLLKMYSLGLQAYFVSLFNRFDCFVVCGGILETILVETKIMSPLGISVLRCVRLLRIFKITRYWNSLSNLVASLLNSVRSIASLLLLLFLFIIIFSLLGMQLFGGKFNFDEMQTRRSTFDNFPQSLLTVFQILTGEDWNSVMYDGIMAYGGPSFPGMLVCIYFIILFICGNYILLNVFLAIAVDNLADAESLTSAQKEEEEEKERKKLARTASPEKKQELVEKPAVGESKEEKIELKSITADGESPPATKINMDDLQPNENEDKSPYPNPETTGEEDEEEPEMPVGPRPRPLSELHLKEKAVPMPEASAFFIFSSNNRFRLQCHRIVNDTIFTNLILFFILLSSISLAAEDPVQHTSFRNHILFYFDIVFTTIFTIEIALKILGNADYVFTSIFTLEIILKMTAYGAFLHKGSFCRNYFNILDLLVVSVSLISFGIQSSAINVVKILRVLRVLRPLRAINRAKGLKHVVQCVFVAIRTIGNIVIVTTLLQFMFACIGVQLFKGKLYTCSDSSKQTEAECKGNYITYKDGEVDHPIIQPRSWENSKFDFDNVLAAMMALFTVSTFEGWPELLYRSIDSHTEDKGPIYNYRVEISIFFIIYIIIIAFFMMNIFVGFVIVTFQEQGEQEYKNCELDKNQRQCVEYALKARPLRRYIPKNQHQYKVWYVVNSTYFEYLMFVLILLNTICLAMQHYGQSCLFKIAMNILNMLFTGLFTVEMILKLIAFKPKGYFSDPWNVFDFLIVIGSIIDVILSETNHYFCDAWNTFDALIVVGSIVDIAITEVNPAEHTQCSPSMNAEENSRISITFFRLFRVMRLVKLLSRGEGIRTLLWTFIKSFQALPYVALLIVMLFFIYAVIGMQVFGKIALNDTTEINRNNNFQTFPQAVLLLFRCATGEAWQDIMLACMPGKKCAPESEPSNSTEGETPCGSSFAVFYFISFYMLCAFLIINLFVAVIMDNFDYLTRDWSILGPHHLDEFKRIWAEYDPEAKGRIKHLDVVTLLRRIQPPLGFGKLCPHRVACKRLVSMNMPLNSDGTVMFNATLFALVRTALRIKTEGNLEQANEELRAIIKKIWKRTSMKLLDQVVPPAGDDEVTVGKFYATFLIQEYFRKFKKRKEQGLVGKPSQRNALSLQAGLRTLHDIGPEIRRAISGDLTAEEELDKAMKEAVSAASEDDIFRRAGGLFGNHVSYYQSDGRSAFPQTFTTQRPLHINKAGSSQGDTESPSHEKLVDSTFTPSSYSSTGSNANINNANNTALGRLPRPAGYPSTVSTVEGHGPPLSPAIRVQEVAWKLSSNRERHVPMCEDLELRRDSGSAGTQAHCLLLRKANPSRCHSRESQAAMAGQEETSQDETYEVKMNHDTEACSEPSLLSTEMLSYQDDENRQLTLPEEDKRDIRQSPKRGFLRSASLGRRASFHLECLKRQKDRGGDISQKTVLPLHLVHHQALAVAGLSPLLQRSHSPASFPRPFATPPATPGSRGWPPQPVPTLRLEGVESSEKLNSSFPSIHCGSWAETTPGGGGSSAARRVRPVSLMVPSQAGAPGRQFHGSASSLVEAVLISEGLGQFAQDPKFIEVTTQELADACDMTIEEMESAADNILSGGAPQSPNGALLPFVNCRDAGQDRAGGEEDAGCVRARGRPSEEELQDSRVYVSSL

| Compound | IC50 [1] [µM] | IC50 [2] [µM] | IC50 [3] [µM] | half-life [4] [min] | inhibition [5] [%] | IC50 [6] [nM] | MIC90 (Staphylococcus aureus) [µg/mL] | Activity (Cavia porcellus) | logD [7] | FC (Pseudomonas aeruginosa [8]) | AUC(0-inf) [9] [ng·h/mL] | FC (Pseudomonas aeruginosa [10]) | FC (Pseudomonas aeruginosa [11]) | fAUC/MIC [12] | Activity (Canis familiaris) [%] | IC50 [13] [µM] | fAUC/MIC [14] | fAUC/MIC [15] |
| --- | --- | --- | --- | --- | --- | --- | --- | --- | --- | --- | --- | --- | --- | --- | --- | --- | --- | --- |
| COc1ccc2ncc(=O)n(CCN3CCC(NCc4ccc5c(n4)NC(=O)CO5)CC3)c2c1 | > 100 | > 333 | 92 | 780 | 61 | 2.2 | 0.03 (≈ 0.0646 µM) | – | – | – | – | – | – | – | – | – | – | – |
| N[C@@H](Cn1c(=O)cnc2ccc(F)cc21)[C@H]1CC[C@H](NCc2ncc3c(n2)NC(=O)CO3)CC1 | > 333 | > 333 | > 333 | 540 | 9 | 3 | 1 (≈ 2.14 µM) | Toxic | -0.32 | 0.2 | 20100 | 1.3 | 2.5 | 23 | 9 | > 333 | 16 | 12 |
